ChEMBL document CHEMBL3044834, “Novel protoporphyrinogen oxidase inhibitors: 3H-pyrazolo[3,4-d][1,2,3]triazin-4-one derivatives” (J Agric Food Chem, 2008)

Columns and labels:
Format in all cases: functional
[1] = system: Digitaria sanguinalis; experiment: Herbicidal activity against Digitaria sanguinalis (hairy crabgrass) assessed as inhibition of fresh weed plant weight at 1500 g/ha using pre-emergence treatment protocol
[2] = system: Amaranthus retroflexus; experiment: Herbicidal activity against Amaranthus retroflexus assessed as inhibition of fresh weed plant weight at 1500 g/ha using post-emergence treatment protocol
Summary of the method: (§1)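 Test compounds made up as emulsions by dissolving in 100 µL N,N-dimethylformamide, then adding a little Tween 20 and water. For post-emergence, weed seedlings at one leaf and one stem were sprayed at the same rates as the pre-emergence test. Fresh weight was recorded 15 days after treatment and expressed as percent inhibition versus controls. All treatments were run in triplicate.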

[3] = system: Amaranthus retroflexus; experiment: Herbicidal activity against Amaranthus retroflexus assessed as inhibition of fresh weed plant weight at 1500 g/ha using pre-emergence treatment protocol
[4] = system: Brassica rapa subsp. oleifera; experiment: Herbicidal activity against Brassica rapa subsp. oleifera assessed as inhibition of fresh weed plant weight at 93.75 g/ha using pre-emergence treatment protocol
[5] = system: Brassica rapa subsp. oleifera; experiment: Herbicidal activity against Brassica rapa subsp. oleifera assessed as inhibition of fresh weed plant weight at 187.5 g/ha using pre-emergence treatment protocol
[6] = system: Brassica rapa subsp. oleifera; experiment: Herbicidal activity against Brassica rapa subsp. oleifera assessed as inhibition of fresh weed plant weight at 375 g/ha using pre-emergence treatment protocol
[7] = system: Brassica rapa subsp. oleifera; experiment: Herbicidal activity against Brassica rapa subsp. oleifera assessed as inhibition of fresh weed plant weight at 750 g/ha using pre-emergence treatment protocol
[8] = system: Digitaria sanguinalis; experiment: Herbicidal activity against Digitaria sanguinalis (hairy crabgrass) assessed as inhibition of fresh weed plant weight at 1500 g/ha using post-emergence treatment protocol; summary of the method: as §1
[9] = system: Brassica rapa subsp. oleifera; experiment: Herbicidal activity against Brassica rapa subsp. oleifera assessed as inhibition of fresh weed plant weight at 1500 g/ha using post-emergence treatment protocol; summary of the method: as §1
[10] = system: Brassica rapa subsp. oleifera; experiment: Herbicidal activity against Brassica rapa subsp. oleifera assessed as inhibition of fresh weed plant weight at 1500 g/ha using pre-emergence treatment protocol
[11] = system: Echinochloa crus-galli; experiment: Herbicidal activity against Echinochloa crus-galli (barnyard grass) assessed as inhibition of fresh weed plant weight at 750 g/ha using pre-emergence treatment protocol
[12] = system: Amaranthus retroflexus; experiment: Herbicidal activity against Amaranthus retroflexus assessed as inhibition of fresh weed plant weight at 750 g/ha using pre-emergence treatment protocol; summary of the method: as §1
[13] = system: Amaranthus retroflexus; experiment: Herbicidal activity against Amaranthus retroflexus assessed as inhibition of fresh weed plant weight at 375 g/ha using pre-emergence treatment protocol
[14] = system: Digitaria sanguinalis; experiment: Herbicidal activity against Digitaria sanguinalis (hairy crabgrass) assessed as inhibition of fresh weed plant weight at 187.5 g/ha using pre-emergence treatment protocol
[15] = system: Digitaria sanguinalis; experiment: Herbicidal activity against Digitaria sanguinalis (hairy crabgrass) assessed as inhibition of fresh weed plant weight at 93.75 g/ha using pre-emergence treatment protocol
[16] = system: Amaranthus retroflexus; experiment: Herbicidal activity against Amaranthus retroflexus assessed as inhibition of fresh weed plant weight at 187.5 g/ha using pre-emergence treatment protocol
[17] = system: Amaranthus retroflexus; experiment: Herbicidal activity against Amaranthus retroflexus assessed as inhibition of fresh weed plant weight at 93.75 g/ha using pre-emergence treatment protocol
[18] = system: Digitaria sanguinalis; experiment: Herbicidal activity against Digitaria sanguinalis (hairy crabgrass) assessed as inhibition of fresh weed plant weight at 750 g/ha using pre-emergence treatment protocol
[19] = system: Digitaria sanguinalis; experiment: Herbicidal activity against Digitaria sanguinalis (hairy crabgrass) assessed as inhibition of fresh weed plant weight at 375 g/ha using pre-emergence treatment protocol
[20] = system: Echinochloa crus-galli; experiment: Herbicidal activity against Echinochloa crus-galli (barnyard grass) assessed as inhibition of fresh weed plant weight at 375 g/ha using pre-emergence treatment protocol; summary of the method: as §1
[21] = system: Echinochloa crus-galli; experiment: Herbicidal activity against Echinochloa crus-galli (barnyard grass) assessed as inhibition of fresh weed plant weight at 187.5 g/ha using pre-emergence treatment protocol; summary of the method: as §1
[22] = system: Echinochloa crus-galli; experiment: Herbicidal activity against Echinochloa crus-galli (barnyard grass) assessed as inhibition of fresh weed plant weight at 93.75 g/ha using pre-emergence treatment protocol
[23] = system: Echinochloa crus-galli; experiment: Herbicidal activity against Echinochloa crus-galli (barnyard grass) assessed as inhibition of fresh weed plant weight at 1500 g/ha using pre-emergence treatment protocol
[24] = system: Echinochloa crus-galli; experiment: Herbicidal activity against Echinochloa crus-galli (barnyard grass) assessed as inhibition of fresh weed plant weight at 1500 g/ha using post-emergence treatment protocol; summary of the method: as §1
[25] = system: Brassica rapa subsp. oleifera; experiment: Herbicidal activity against Brassica rapa subsp. oleifera assessed as inhibition of fresh weed plant weight at 187.5 g/ha using post-emergence treatment protocol; summary of the method: as §1
[26] = system: Brassica rapa subsp. oleifera; experiment: Herbicidal activity against Brassica rapa subsp. oleifera assessed as inhibition of fresh weed plant weight at 375 g/ha using post-emergence treatment protocol; summary of the method: as §1
[27] = system: Brassica rapa subsp. oleifera; experiment: Herbicidal activity against Brassica rapa subsp. oleifera assessed as inhibition of fresh weed plant weight at 750 g/ha using post-emergence treatment protocol; summary of the method: as §1
[28] = system: Amaranthus retroflexus; experiment: Herbicidal activity against Amaranthus retroflexus assessed as inhibition of fresh weed plant weight at 187.5 g/ha using post-emergence treatment protocol; summary of the method: as §1
[29] = system: Digitaria sanguinalis; experiment: Herbicidal activity against Digitaria sanguinalis (hairy crabgrass) assessed as inhibition of fresh weed plant weight at 750 g/ha using post-emergence treatment protocol; summary of the method: as §1
[30] = system: Amaranthus retroflexus; experiment: Herbicidal activity against Amaranthus retroflexus assessed as inhibition of fresh weed plant weight at 750 g/ha using post-emergence treatment protocol; summary of the method: as §1
[31] = system: Amaranthus retroflexus; experiment: Herbicidal activity against Amaranthus retroflexus assessed as inhibition of fresh weed plant weight at 375 g/ha using post-emergence treatment protocol; summary of the method: as §1
[32] = system: Echinochloa crus-galli; experiment: Herbicidal activity against Echinochloa crus-galli (barnyard grass) assessed as inhibition of fresh weed plant weight at 750 g/ha using post-emergence treatment protocol; summary of the method: as §1
[33] = system: Echinochloa crus-galli; experiment: Herbicidal activity against Echinochloa crus-galli (barnyard grass) assessed as inhibition of fresh weed plant weight at 375 g/ha using post-emergence treatment protocol; summary of the method: as §1
[34] = system: Echinochloa crus-galli; experiment: Herbicidal activity against Echinochloa crus-galli (barnyard grass) assessed as inhibition of fresh weed plant weight at 187.5 g/ha using post-emergence treatment protocol; summary of the method: as §1
[35] = system: Digitaria sanguinalis; experiment: Herbicidal activity against Digitaria sanguinalis (hairy crabgrass) assessed as inhibition of fresh weed plant weight at 375 g/ha using post-emergence treatment protocol; summary of the method: as §1
[36] = system: Digitaria sanguinalis; experiment: Herbicidal activity against Digitaria sanguinalis (hairy crabgrass) assessed as inhibition of fresh weed plant weight at 187.5 g/ha using post-emergence treatment protocol; summary of the method: as §1

SMILES	inhibition at 1500 g/ha [1]	inhibition at 1500 g/ha [2]	inhibition at 1500 g/ha [3]	inhibition at 187.5 g/ha [5]	inhibition at 375 g/ha [6]	inhibition at 750 g/ha [7]	inhibition at 1500 g/ha [8]	inhibition at 1500 g/ha [9]	inhibition at 1500 g/ha [10]	inhibition at 750 g/ha [11]	inhibition at 750 g/ha [12]	inhibition at 375 g/ha [13]	inhibition at 187.5 g/ha [14]	inhibition at 187.5 g/ha [16]	inhibition at 750 g/ha [18]	inhibition at 375 g/ha [19]	inhibition at 375 g/ha [20]	inhibition at 187.5 g/ha [21]	inhibition at 1500 g/ha [23]	inhibition at 1500 g/ha [24]	other results
CCCN1C(=O)COc2cc(F)c(-n3nnc4c(cnn4C)c3=O)cc21	94.1%	54.1%	100%	38.5%	57.1%	79.9%	47.5%	20.5%	100%	91.2%	95.3%	93.2%	14.2%	89.5%	87.8%	65.4%	69.6%	28.4%	94.8%	46.9%	inhibition at 93.75 g/ha [4]: 32.2%; inhibition at 93.75 g/ha [15]: 3.9%; inhibition at 93.75 g/ha [17]: 83.8%; inhibition at 93.75 g/ha [22]: 0%
C#CCOc1cc(-n2nnc3c(cnn3CC=C)c2=O)c(F)cc1Cl	37.4%	88.6%	87%	0%	0%	0%	41.3%	18.5%	7.4%	0%	41%	27.9%	6.5%	21.3%	17.4%	13%	0%	0%	0%	38.3%	inhibition at 187.5 g/ha [25]: 0%; inhibition at 375 g/ha [26]: 3.4%; inhibition at 750 g/ha [27]: 7.4%; inhibition at 187.5 g/ha [28]: 7.3%; inhibition at 750 g/ha [29]: 19.4%; inhibition at 750 g/ha [30]: 41.5%; inhibition at 375 g/ha [31]: 12.2%; inhibition at 750 g/ha [32]: 17.1%; inhibition at 375 g/ha [33]: 11.2%; inhibition at 187.5 g/ha [34]: 7.3%; inhibition at 375 g/ha [35]: 0%; inhibition at 187.5 g/ha [36]: 0%
C=CCOc1cc(-n2nnc3c(cnn3CC=C)c2=O)c(F)cc1Cl	10.5%	100%	60.1%	9%	11.9%	16.4%	23.1%	10.3%	30.5%	16.9%	34.4%	27.9%	0%	1.6%	4.3%	0%	10%	6.5%	30.1%	32.3%	inhibition at 187.5 g/ha [25]: 0%; inhibition at 375 g/ha [26]: 0%; inhibition at 750 g/ha [27]: 2.9%; inhibition at 187.5 g/ha [28]: 12.2%; inhibition at 750 g/ha [29]: 11.1%; inhibition at 750 g/ha [30]: 100%; inhibition at 375 g/ha [31]: 85.4%; inhibition at 750 g/ha [32]: 22%; inhibition at 375 g/ha [33]: 18%; inhibition at 187.5 g/ha [34]: 2.4%; inhibition at 375 g/ha [35]: 0%; inhibition at 187.5 g/ha [36]: 0%
